Experimental data: ChEMBL document CHEMBL1156274, “Potent arylsulfonamide inhibitors of tumor necrosis factor-alpha converting enzyme able to reduce activated leukocyte cell adhesion molecule shedding in cancer cell models” (J Med Chem, 2010); call rule not given here

What was measured:
Interstitial collagenase = target: T1, Interstitial collagenase (Homo sapiens, UniProt P03956); experiment: Inhibition of MMP1 by fluorometric assay
T1 sequence (P03956 whole entry): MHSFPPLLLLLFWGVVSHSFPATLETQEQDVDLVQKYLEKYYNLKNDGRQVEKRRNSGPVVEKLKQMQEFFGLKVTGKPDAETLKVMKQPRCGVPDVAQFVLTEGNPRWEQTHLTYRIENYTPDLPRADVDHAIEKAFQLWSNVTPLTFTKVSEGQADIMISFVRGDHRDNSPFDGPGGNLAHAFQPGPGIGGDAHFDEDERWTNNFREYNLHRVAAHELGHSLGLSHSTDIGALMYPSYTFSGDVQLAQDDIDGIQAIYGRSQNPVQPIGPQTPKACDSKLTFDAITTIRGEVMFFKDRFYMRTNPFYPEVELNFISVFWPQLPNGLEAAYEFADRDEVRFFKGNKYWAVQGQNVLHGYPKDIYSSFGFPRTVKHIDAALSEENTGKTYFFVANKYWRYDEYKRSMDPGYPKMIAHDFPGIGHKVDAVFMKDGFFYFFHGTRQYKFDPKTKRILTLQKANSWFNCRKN

[1] = target: 72 kDa type IV collagenase (Homo sapiens, UniProt P08253)
72 kDa type IV collagenase, sequence (P08253 whole entry): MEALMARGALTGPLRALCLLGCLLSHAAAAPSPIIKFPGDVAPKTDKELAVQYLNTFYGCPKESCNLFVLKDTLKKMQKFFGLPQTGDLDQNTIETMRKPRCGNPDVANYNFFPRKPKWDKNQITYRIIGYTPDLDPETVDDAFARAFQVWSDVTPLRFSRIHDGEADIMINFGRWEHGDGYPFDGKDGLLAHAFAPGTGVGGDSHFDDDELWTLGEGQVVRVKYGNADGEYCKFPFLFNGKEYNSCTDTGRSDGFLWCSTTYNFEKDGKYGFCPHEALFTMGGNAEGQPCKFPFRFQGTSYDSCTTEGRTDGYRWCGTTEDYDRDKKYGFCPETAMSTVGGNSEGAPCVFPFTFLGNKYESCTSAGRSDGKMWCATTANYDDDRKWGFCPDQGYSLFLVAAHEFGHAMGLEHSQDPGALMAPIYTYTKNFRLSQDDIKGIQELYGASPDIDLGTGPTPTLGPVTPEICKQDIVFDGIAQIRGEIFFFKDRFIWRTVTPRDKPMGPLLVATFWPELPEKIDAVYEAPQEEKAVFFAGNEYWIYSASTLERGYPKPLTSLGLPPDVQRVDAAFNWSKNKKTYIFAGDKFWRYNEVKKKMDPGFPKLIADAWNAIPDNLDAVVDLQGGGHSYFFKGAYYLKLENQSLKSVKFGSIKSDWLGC

[2] = target: Matrix metalloproteinase-9 (Homo sapiens, UniProt P14780); experiment: Inhibition of MMP9 by fluorometric assay
Matrix metalloproteinase-9, sequence (P14780 whole entry): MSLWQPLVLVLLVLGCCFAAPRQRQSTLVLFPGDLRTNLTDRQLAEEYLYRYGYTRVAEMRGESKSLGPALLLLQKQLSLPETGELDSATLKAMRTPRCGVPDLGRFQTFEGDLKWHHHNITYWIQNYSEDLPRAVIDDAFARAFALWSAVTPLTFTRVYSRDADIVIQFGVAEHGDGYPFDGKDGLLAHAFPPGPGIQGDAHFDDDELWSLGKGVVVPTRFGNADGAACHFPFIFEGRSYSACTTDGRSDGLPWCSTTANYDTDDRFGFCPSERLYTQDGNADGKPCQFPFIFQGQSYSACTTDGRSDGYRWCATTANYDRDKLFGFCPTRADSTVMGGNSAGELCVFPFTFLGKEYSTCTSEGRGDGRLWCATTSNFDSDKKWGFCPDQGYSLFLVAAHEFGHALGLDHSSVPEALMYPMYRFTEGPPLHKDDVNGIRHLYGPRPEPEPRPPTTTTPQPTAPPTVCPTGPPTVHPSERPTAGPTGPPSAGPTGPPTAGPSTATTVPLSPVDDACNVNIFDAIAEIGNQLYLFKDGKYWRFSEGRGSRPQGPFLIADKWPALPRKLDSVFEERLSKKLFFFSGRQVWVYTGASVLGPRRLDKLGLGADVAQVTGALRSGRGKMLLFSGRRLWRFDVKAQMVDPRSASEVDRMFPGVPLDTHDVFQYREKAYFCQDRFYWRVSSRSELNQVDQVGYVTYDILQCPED

[3] = target: Matrix metalloproteinase-14 (Homo sapiens, UniProt P50281); experiment: Inhibition of human recombinant MMP14 by fluorometric assay
How it was run: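 Fluorogenic substrate Mca-Lys-Pro-Leu-Gly-Leu-Dap(Dnp)-Ala-Arg-NH2 (2 μM final). Enzymes: APMA-activated (2 mM, 2 h, 37 °C) pro-MMP-1 at 2.0 nM; MMP-14 catalytic domain at 1.0 nM. Each enzyme preincubated 4 h at 25 °C with seven inhibitor concentrations in Tris 50 mM pH 7.5, NaCl, CaCl2, Brij-35, 1% DMSO. Fluorescence (ex 325/em 395 nm) read every 15 s for 20 min.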

[4] = target: T2, Disintegrin and metalloproteinase domain-containing protein 17 (Homo sapiens, UniProt P78536); experiment: Inhibition of human recombinant ADAM17 by fluorometric assay
T2 sequence (P78536 whole entry, the tested form may be a part): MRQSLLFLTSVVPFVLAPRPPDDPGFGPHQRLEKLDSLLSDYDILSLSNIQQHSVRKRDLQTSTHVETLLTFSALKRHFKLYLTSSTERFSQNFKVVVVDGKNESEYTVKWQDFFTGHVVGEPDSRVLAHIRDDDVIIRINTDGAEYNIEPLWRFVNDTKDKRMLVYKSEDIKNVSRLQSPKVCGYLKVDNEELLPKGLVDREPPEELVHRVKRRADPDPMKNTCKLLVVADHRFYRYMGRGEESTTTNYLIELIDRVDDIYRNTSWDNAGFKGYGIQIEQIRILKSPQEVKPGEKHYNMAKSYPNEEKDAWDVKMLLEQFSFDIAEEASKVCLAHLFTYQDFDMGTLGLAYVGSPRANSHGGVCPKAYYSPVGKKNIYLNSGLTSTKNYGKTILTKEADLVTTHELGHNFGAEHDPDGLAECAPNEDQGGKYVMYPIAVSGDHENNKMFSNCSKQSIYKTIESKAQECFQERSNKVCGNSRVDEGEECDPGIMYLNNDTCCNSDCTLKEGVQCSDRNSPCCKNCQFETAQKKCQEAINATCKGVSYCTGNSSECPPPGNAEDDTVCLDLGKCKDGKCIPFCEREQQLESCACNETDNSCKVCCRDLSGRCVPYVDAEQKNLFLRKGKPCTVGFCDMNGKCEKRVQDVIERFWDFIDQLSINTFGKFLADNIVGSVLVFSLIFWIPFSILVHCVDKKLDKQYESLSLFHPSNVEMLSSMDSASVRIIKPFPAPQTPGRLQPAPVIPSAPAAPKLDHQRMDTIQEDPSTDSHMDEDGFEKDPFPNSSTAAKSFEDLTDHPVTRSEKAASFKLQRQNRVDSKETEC

[5] = target: T3, Disintegrin and metalloproteinase domain-containing protein 10 (Homo sapiens, UniProt O14672); experiment: Inhibition of human recombinant ADAM10 by fluorometric assay
T3 sequence (O14672 whole entry): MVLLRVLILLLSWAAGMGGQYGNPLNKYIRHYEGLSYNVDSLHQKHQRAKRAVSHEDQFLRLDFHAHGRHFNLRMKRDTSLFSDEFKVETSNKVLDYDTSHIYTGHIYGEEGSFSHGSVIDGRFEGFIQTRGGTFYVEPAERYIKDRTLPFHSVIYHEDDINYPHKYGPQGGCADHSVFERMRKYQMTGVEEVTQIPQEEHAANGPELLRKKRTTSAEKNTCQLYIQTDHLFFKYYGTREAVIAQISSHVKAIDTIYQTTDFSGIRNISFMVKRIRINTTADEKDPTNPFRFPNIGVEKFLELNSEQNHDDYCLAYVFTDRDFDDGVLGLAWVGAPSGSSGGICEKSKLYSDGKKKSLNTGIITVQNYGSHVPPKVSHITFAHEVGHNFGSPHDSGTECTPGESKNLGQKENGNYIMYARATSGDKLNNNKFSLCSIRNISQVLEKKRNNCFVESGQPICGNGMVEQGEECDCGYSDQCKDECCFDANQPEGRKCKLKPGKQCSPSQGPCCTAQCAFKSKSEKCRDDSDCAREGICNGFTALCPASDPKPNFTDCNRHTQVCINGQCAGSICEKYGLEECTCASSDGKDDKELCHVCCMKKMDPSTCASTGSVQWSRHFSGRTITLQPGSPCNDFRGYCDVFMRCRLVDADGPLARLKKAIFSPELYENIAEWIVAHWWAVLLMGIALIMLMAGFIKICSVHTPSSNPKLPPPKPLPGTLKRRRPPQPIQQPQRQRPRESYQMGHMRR
How it was run: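 Recombinant human ADAM-10 (20 nM) preincubated with seven inhibitor concentrations for 1 h at 37 °C in Tris 25 mM, ZnCl2 25 μM, Brij-35 0.005%, pH 9. Fluorogenic substrate Mca-Lys-Pro-Leu-Gly-Leu-Dap(Dnp)-Ala-Arg-NH2 at 10 μM final. Fluorescence (ex 325/em 395 nm) monitored every 15 s for 20 min. IC50 from initial velocities versus inhibitor-free control; mean of three independent experiments in duplicate.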

[6] = target: T2, Disintegrin and metalloproteinase domain-containing protein 17; experiment: Inhibition of ADAM17 in human A2774 cells assessed as inhibition of constitutive sALCAM release by ELISA; format: cell-based
[7] = target: T2, Disintegrin and metalloproteinase domain-containing protein 17; experiment: Inhibition of ADAM17 in human A2774 cells assessed as inhibition of pervanadate-induced sALCAM release by ELISA; format: cell-based
[8] = target: T2, Disintegrin and metalloproteinase domain-containing protein 17; experiment: Inhibition of ADAM17 in human A2774 cells assessed as inhibition of EGF-induced sALCAM release by ELISA; format: cell-based
[9] = target: T2, Disintegrin and metalloproteinase domain-containing protein 17; experiment: Inhibition of ADAM17 in human SKOV3 cells assessed as inhibition of constitutive sALCAM release by ELISA; format: cell-based, SK-OV-3
SK-OV-3 = experiment: Cytotoxicity against human SKOV3 cells after 72 hrs by MTT assay; format: cell-based; settings: sk-ov-3, 72 h
How it was run: (§1)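 Cell lines grown in RPMI 1640 with 10% heat-inactivated FCS, 2 mM glutamine and penicillin-streptomycin at 37 °C, 5% CO2. Seeded at 2 × 10^3 cells/well and exposed to a range of inhibitor concentrations (DMSO stocks) for 24, 48 or 72 h at 37 °C. MTT added for 4 h, formazan dissolved in DMSO, absorbance read at 540 nm; mean of triplicates.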

[10] = target: T2, Disintegrin and metalloproteinase domain-containing protein 17; experiment: Inhibition of ADAM17 in human SKOV3 cells assessed as inhibition of EGF-induced sALCAM release by ELISA; format: cell-based, SK-OV-3
[11] = target: T2, Disintegrin and metalloproteinase domain-containing protein 17; experiment: Inhibition of ADAM17 in human MCF7 cells assessed as inhibition of constitutive sALCAM release by ELISA; format: cell-based
[12] = target: T2, Disintegrin and metalloproteinase domain-containing protein 17; experiment: Inhibition of ADAM17 in human MCF7 cells assessed as inhibition of pervanadate-induced sALCAM release by ELISA; format: cell-based
[13] = target: T2, Disintegrin and metalloproteinase domain-containing protein 17; experiment: Inhibition of ADAM17 in human MCF7 cells assessed as inhibition of EGF-induced sALCAM release by ELISA; format: cell-based
[14] = target: T2, Disintegrin and metalloproteinase domain-containing protein 17; experiment: Inhibition of ADAM17 in human MDA-MB-468 cells assessed as inhibition of constitutive sALCAM release by ELISA; format: cell-based
[15] = target: T2, Disintegrin and metalloproteinase domain-containing protein 17; experiment: Inhibition of ADAM17 in human MDA-MB-468 cells assessed as inhibition of pervanadate-induced sALCAM release by ELISA; format: cell-based
[16] = target: T2, Disintegrin and metalloproteinase domain-containing protein 17; experiment: Inhibition of ADAM17 in human MDA-MB-468 cells assessed as inhibition of EGF-induced sALCAM release by ELISA; format: cell-based
[17] = target: T2, Disintegrin and metalloproteinase domain-containing protein 17; experiment: Inhibition of ADAM17 in human GI-CA-N cells assessed as inhibition of constitutive sALCAM release by ELISA; format: cell-based
[18] = target: T2, Disintegrin and metalloproteinase domain-containing protein 17; experiment: Inhibition of ADAM17 in human GI-CA-N cells assessed as inhibition of pervanadate-induced sALCAM release by ELISA; format: cell-based
[19] = Cytotoxicity against human A2774 cells after 72 hrs by MTT assay; format: cell-based; settings: a2774, 72 h; how it was run: as §1
MCF7 = experiment: Cytotoxicity against human MCF7 cells after 72 hrs by MTT assay; format: cell-based; settings: mcf7, 72 h; how it was run: as §1
MDA-MB-468 = experiment: Cytotoxicity against human MDA-MB-468 cells after 72 hrs by MTT assay; format: cell-based; settings: mda-mb-468, 72 h; how it was run: as §1
[20] = Cytotoxicity against human GI-CA-N cells after 72 hrs by MTT assay; format: cell-based; how it was run: as §1
[21] = target: T2, Disintegrin and metalloproteinase domain-containing protein 17; settings: A2774

Q: Which results are given for `CC#CCOc1ccc(S(=O)(=O)N[C@H](CCN2C(=O)c3ccccc3C2=O)C(=O)NO)cc1`?
A: IC50 (Interstitial collagenase): 350 nM; IC50 [1]: 4.2 nM; IC50 [2]: 3.5 nM; IC50 [3]: 4.3 nM; IC50 [4]: 0.7 nM; IC50 [5]: 190 nM; IC50 [6]: 1100 nM; IC50 [7]: 15 nM; IC50 [8]: 550 nM; IC50 [9]: 2600 nM; Activity (SK-OV-3): Not Active; IC50 [10]: 4.3 nM; IC50 [11]: 1400 nM; IC50 [12]: 51 nM; IC50 [13]: 760 nM; IC50 [14]: 1700 nM; IC50 [15]: 800 nM; IC50 [16]: 280 nM; IC50 [17]: 97 nM; IC50 [18]: 73 nM; Activity [19]: Not Active; Activity (MCF7): Not Active; Activity (MDA-MB-468): Not Active; Activity [20]: Not Active; IC50 [21]: 15 nM
